From paper PMC3401475 (Nucleic Acids Research, 2012)

Legend:
[1] = Relative fluorescence quantum yield; format: physicochemical; conditions: in methanol, excitation 362 nm
[2] = molecular target: (CUG)10 RNA; assay: SPR binding to
How it was run: (§1)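 Streptavidin coupled to both flow cells of a CM5 dextran chip after EDC/NHS activation. 5'-Biotin RNA captured at 200–1000 RU; reference cell biotin-blocked. Compound concentrations flowed in HBS-N (0.01 M HEPES, 0.15 M NaCl, pH 7.4) […]. Dissociation ≥200 s, then 0.5 or 1 M NaCl regeneration. Duplicate injections, buffer-blank subtracted. Global 1:1 Langmuir fit. KD averaged over two chips with different RNA densities. t1/2 = ln2/koff.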

[3] = system: human fibroblast cells; assay: MTT cell viability, human fibroblasts; format: cell-based; conditions: at concentrations up to 500 µM
[4] = system: C2C12 mouse myoblasts; assay: MTT cell toxicity, mouse myoblasts; format: cell-based; conditions: 48 h, all concentrations tested
How it was run: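 C2C12 myoblasts in DMEM (10% FBS, 1% penicillin–streptomycin) grown to ~80% confluence at 37°C under CO2. Compound at varying concentrations (up to 1 mM), 48 h, 37°C. MTT in medium added for 4 h at 37°C, then isopropanol solubilisation; absorbance read at 600 nm.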

[5] = system: (CCUG)10 RNA; assay: SPR binding to
How it was run: as §1

CCc1nc2cc3ccccc3cc2cc1C(=O)O [Compound 2, ethylbenzo[g]quinoline carboxylic acid]
fluorescence quantum yield relative to quinine sulfate [1]: 0.64 | Apparent KD ([2]; (CUG)10, HBS-N pH 7.4, average of two titrations): complete lack of binding | toxicity by MTT assay [3]: no toxicity

CO[C@@]12[C@H](COC(N)=O)C3=C(C(=O)C(C)=C(N)C3=O)N1C[C@@H]1N[C@@H]12 [mitomycin C]
toxicity by MTT assay [4]: significant toxicity

NC[C@@H]1O[C@H](O[C@H]2[C@@H](O)[C@H](O[C@@H]3[C@@H](O)[C@H](N)C[C@H](N)[C@H]3O[C@H]3O[C@H](CN)[C@@H](O)[C@H](O)[C@H]3N)O[C@@H]2CO)[C@H](N)[C@@H](O)[C@@H]1O [Neomycin, Neomycin B]
Residence time t1/2 ([2]; (CUG)10, t1/2 = ln2/kd): 14 s | Kd ([2]; read-out: Apparent KD, (CUG)10, HBS-N pH 7.4, average of two titrations): 0.409 µM | Residence time t1/2 ([5]; (CCUG)10, t1/2 = ln2/kd): 4 s | Kd ([5]; read-out: Apparent KD, (CCUG)10, HBS-N pH 7.4, average of two titrations): 1.96 µM
